# This excerpt belongs to a sample that is enriched for hits.
# D1 mod: allosteric modulators of human D1 dopamine receptor | HEK293 D1, CRE-luciferase, dopamine EC30 potentiation; actives deviate in either direction | B-score at 10 µM | 58,000 compounds, 5.9% hits | P21728;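 active means luminescence count or its row- and column-corrected plate score outside the 99.7% band of the plate's sample wells, on either side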
# DAT uptake mod: human DAT dopamine uptake with cocaine, either direction. LLC-PK1 hDAT cells, [14C]-dopamine uptake with cocaine IC80; actives deviate in either direction. Q01959. 110,000 compounds, 1.3% hits. B-score at 10 µM;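 active means Z score or B-score, a plate-position-corrected score, falls beyond the plate's 99.7% confidence bounds, in either direction; inactive means both scores lie inside the 99.7% bounds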;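 further: scored against the spread of the other compound wells on the same plate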
# Ec RNAP inh: inhibitors of Escherichia coli RNA polymerase | P0A8V2 | inhibition, %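 (tested at 10 µM)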 | 62,000 compounds, 0.2% hits | E. coli RNA polymerase, fluorescence transcription assay; in the data active means inhibition above about 20%;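 further: 0% = enzyme without compound and 100% = no enzyme blank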
# Target sequence (P0A8V2 whole entry, looked up): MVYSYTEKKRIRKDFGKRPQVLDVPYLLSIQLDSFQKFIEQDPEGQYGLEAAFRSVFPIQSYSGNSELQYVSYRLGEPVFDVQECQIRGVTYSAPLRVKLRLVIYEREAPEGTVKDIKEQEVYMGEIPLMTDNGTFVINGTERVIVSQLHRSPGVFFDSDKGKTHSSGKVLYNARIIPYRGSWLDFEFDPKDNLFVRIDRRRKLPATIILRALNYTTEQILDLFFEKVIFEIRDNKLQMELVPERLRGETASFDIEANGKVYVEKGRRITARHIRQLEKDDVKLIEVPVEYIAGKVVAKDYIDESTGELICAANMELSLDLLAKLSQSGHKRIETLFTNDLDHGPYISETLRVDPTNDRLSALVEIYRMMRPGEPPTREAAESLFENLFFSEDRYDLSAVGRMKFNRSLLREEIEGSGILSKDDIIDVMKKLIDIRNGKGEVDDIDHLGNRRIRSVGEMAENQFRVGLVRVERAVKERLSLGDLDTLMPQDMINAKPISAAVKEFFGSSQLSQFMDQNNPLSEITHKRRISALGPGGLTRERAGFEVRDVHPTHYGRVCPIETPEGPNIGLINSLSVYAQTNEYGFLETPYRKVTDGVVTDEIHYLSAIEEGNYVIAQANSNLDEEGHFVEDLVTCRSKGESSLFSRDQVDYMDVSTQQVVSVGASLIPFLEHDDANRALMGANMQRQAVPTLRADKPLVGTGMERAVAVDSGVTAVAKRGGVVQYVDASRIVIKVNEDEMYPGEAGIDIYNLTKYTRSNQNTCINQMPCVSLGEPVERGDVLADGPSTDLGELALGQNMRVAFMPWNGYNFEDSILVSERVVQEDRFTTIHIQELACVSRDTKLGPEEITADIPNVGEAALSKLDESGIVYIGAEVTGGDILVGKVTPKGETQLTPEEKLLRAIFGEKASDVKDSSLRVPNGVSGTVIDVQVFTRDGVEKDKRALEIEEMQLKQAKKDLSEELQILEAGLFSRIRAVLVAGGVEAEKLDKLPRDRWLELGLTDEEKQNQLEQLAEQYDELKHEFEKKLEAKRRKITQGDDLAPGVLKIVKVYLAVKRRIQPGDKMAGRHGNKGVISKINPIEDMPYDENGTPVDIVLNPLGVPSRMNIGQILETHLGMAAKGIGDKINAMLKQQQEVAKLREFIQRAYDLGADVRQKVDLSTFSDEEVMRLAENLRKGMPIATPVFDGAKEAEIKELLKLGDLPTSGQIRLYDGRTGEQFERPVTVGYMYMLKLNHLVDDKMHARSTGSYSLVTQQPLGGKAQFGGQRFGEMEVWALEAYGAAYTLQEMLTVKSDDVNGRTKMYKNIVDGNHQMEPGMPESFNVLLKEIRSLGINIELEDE
# HEK293 NFkB inh: inhibitors of the PMA/ionomycin-induced NF-kB reporter in HEK293 cells | HEK-293 NF-kB luciferase reporter, luminescence | inhibition, % at 3 µM | 62,000 compounds, 0.21% hits | AID 465;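 active means inhibition above the mean of all tested compounds plus 3 SD, cut at about 40% in these data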;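 further: 0% = stimulated DMSO wells and 100% = 10 µM reference inhibitor 5653914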
#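 Timing: 1 h pretreatment, 16 h stimulation, 37 °C; system: HEK-293 cells with stable firefly luciferase reporter driven by four HIV NF-kB elements; doses: 3 µM once, 0.30% DMSO; measured by: luciferase luminescence; control set: DMSO and 10 µM reference inhibitor; repeats: single test; reagent: PMA plus ionomycin mix as NF-kB-activating stimulus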
# AP ELISA ortho: alternative pathway complement inhibition, orthogonal assay | Human serum alternative complement pathway, LPS-coated ELISA, C3 deposition; tested in compound mixtures | inhibition, % at 5 µM | 62,000 compounds, 0.08% hits | AID 1235;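 active means inhibition above 30% in each of the two pooled mixtures holding the compound, so the lower value exceeds 30%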;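 further: 0% = serum in Mg-EGTA without compound and 100% = EDTA serum blank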
#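 Test system: human serum alternative complement pathway, C3 deposition on LPS-coated wells; also added: Plate-bound LPS; doses: 5 µM per compound in ten-compound mixtures; schedule: 1 h at 37 °C; detection: Anti-C3 ELISA, OD 450 nm; evaluation: percent inhibition of C3 deposition onto LPS; repeats: two pool placements per compound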
# Starred values were filed as active, the others as inactive; nt = no result shown; ! = a repeat was not active.
SMILES,D1 mod,DAT uptake mod,Ec RNAP inh,HEK293 NFkB inh,AP ELISA ortho
CCOC(=O)Cc1csc(NC(=O)CCCCCN2C(=O)c3cccc4cccc(c34)C2=O)n1,nt,0.1,nt,nt,nt
COc1ccc(N2CCN(C(=S)Nc3cc(C)ccc3C)CC2)cc1,nt,-4.7*,nt,nt,nt
CCOC(=O)c1c(C)c(C(=O)N2CCc3ccccc3C2)c(C)n1CC,1.2,2.5*,4,21,20
c1ccc2c(N3CCCCCC3)nc(-c3ccncc3)nc2c1,nt,1.3,nt,nt,nt
CCOc1c(C)cc(-c2ncccc2O)cc1C,-0.92,-7.9*!,-10,-2,13
COc1ccc(C2Nc3ccccc3C(=O)N2O)cc1OC (stereo unspecified),nt,nt,8,-1,-2
Cc1ccc(OCc2nc(-c3ccccn3)no2)cc1,nt,0.18,nt,nt,nt
COc1cccc(S(=O)(=O)Nc2ccc(C(=O)N3CCOCC3)cc2)c1,0.24,-0.29,4,10,13
CCOC(=O)c1ccc(NC(=O)C2CCN(S(=O)(=O)CC)CC2)cc1,-2.3,-7.3*,4,7,6
COc1ccc(NC(=O)c2ccc3snnc3c2)cc1,nt,-2.9*,nt,nt,nt
CC1CCN(C2=NC(=O)/C(=C/c3cn(-c4ccccc4)nc3-c3cccc(S(=O)(=O)N(C)C)c3)S2)CC1,nt,2.6,nt,nt,nt
O=C(C1CC1)N1CCc2cc(S(=O)(=O)N3CCCc4ccccc43)ccc21,0.081,0.29,5,-5,5
Cn1cc(CN2CCN(c3ccccc3)CC2)c2ccccc21,-1.6,-0.0022,4,8,-1
CCOC(=O)c1c(NC(=O)c2ccc(Br)o2)sc(C)c1CC,0.84,1.1,nt,10,5
C=C(C)c1sc(-c2ccc(Cl)cc2)nc1C,nt,-0.57,nt,nt,nt
CC1Cc2ccccc2N1C(=O)CSCC(=O)O (stereo unspecified),-0.28,0.64*,4,8,5
COc1cccc(C2CC(c3ccccc3)Nc3nc(N)nn32)c1 (stereo unspecified),5.3*,0.47,6,-3,3
Cc1ccc2oc(C(=O)Nc3c(C)n(C)n(-c4ccccc4)c3=O)c(C)c2c1,-0.25,nt,8,8,-11
Cc1cc(C)cc(NC2=NC3(CCCCC3)N=C(N)N2)c1,-5.3*,0.092,7,-4,11
Cc1cccc(-n2ncc3c(N4CCCC4)ncnc32)c1,-7.3*,-0.87,nt,-18,nt
O=C(c1cc2ccccc2oc1=O)N(Cc1cccs1)Cc1ccccc1Cl,nt,2.5*,nt,nt,nt
O=C(O)c1cn(-c2ccccc2)nc1-c1ccncc1,nt,0.079,12,-1,4
COC(=O)c1cc(NC2c3ccccc3C(=O)N2CCN2CCOCC2)cc(C(=O)OC)c1 (stereo unspecified),-0.029,0.68,8,17,6
C=C(C(=O)O)C1CCC2(C)CCCC(C)(O)C2C1 (stereo unspecified),nt,-1.1,nt,nt,nt
Cc1cccc(NC(=O)C23CCC(C)(C2Br)C3(C)C)c1 (stereo unspecified),nt,-8.5*,nt,nt,nt
SMILES,D1 mod,DAT uptake mod,Ec RNAP inh,HEK293 NFkB inh,AP ELISA ortho
c1ccc(NCc2nnc3n2CCCCC3)cc1,-0.96,1.9*,2,11,4
CCN(CC(=O)Nc1cccc(OC)c1)C(=O)C1CCN(C(=O)Nc2ccccc2)CC1,-0.23,-0.0022,6,10,-1
O=C(Nc1ccccc1)C1CC=CCC1C(=O)OCC1CCCO1 (stereo unspecified),-0.74,-1.1,3,1,-1
CC(C)(C)NC(=O)Nc1ccccc1C(N)=O,-4.3*,-0.016,5,6,11
O=C(O)CSc1nc2ccccc2o1,0.89,-8.6*,2,0,-10
N#CC1=C(N)Oc2cc(O)ccc2C1c1ccncc1 (stereo unspecified),nt,0.31,4,2,13
CCCC(=O)N1CCN(c2nc(CC(C)C)c3c(c2C#N)CCC3)CC1,4.1,2.6*,4,nt,nt
CC(NS(=O)(=O)c1ccccc1)C(c1cccs1)N1CCN(C)CC1 (stereo unspecified),-0.85,0.028,8,15,5
COCCn1c(CN2CCN(c3ccc(OC)cc3)CC2)nc2c1c(=O)n(C)c(=O)n2C,0.21,0.72,5,17,8
Cc1cc(C)n(C(=O)c2cccc(S(=O)(=O)N3CCOCC3)c2)n1,-0.26,-8.3*,-10,14,-24
CC(C)Cn1c(N)c(C(=O)COC(=O)c2cc(-c3ccccc3)nc3ccccc23)c(=O)n(C)c1=O,nt,2.5*,nt,nt,nt
CN1C(=S)SC(/[N+]([O-])=C\c2cccs2)C1(C)C (stereo unspecified),-7.5*,-0.62,8,12,12

# Screening results: PubChem BioAssay, several laboratories
